Source: ChEMBL document CHEMBL5257021 (J Med Chem, 2016)
Active and inactive are the calls of the source. The calls are words filed in the database; no cut-off is given here.

Legend:
MDA-MB-231 [1] = assay: Cytotoxicity against human MDA-MB-231 cells expressing Y1R assessed as reduction in cell viability treated for 8 hrs followed by culturing in proliferation medium for 72 hrs by resazurin assay
MDA-MB-468 [2] = assay: Cytotoxicity against human MDA-MB-468 cells expressing Y1R assessed as reduction in cell viability at 10 uM treated for 8 hrs followed by culturing in proliferation medium for 72 hrs in presence of 10 equiv hY1R agonist, [F7,P34]-NPY by resazurin assay; type: functional, cell-based; settings: time 80.0 hrs
How it was run: (§1)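 Breast cancer cells were exposed for 8 h at 37 °C in FCS-free medium to toxic agent together with 10 equiv of hY1R agonist [F7,P34]-NPY. Cells were then washed twice and grown 72 h in culture medium. Medium-treated cells with or without agonist were set at 100% and ethanol-treated cells at 0%. Triplicate, ≥2 independent experiments.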

MDA-MB-231 [3] = assay: Cytotoxicity against human MDA-MB-231 cells expressing Y1R assessed as reduction in cell viability at 25 uM treated for 8 hrs followed by culturing in proliferation medium for 72 hrs in presence of 10 equiv hY1R agonist, [F7,P34]-NPY by resazurin assay; type: functional, cell-based; settings: time 80.0 hrs
How it was run: as §1

T47D = assay: Cytotoxicity against human T47D cells expressing Y1R assessed as reduction in cell viability at 5 uM treated for 8 hrs followed by culturing in proliferation medium for 72 hrs in presence of 10 equiv hY1R agonist, [F7,P34]-NPY by resazurin assay; type: functional, cell-based; settings: time 80.0 hrs
How it was run: as §1, with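 “medium. Viability was read by resazurin (10% v/v, 2 h, ex 550/em 595 nm).” for “medium.”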

T-47D (Homo sapiens) = assay: Cytotoxicity against human T47D cells expressing Y1R assessed as reduction in cell viability treated for 8 hrs followed by culturing in proliferation medium for 72 hrs by resazurin assay
T47D (Homo sapiens) = assay: as above
MDA-MB-468 [4] = assay: Cytotoxicity against human MDA-MB-468 cells expressing Y1R assessed as reduction in cell viability treated for 8 hrs followed by culturing in proliferation medium for 72 hrs by resazurin assay; type: functional, cell-based
[5] = Cytotoxicity against human HEK293 cells assessed as cell viability at >= 1 uM treated for 8 hrs followed by culturing in proliferation medium for 72 hrs by resazurin assay; type: toxicity, cell-based; settings: read-out: Activity
How it was run: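 Seeding was 6000/well for MDA-MB-231, 10000 for T-47D, and 8000 for MDA-MB-468 and HEK293. After 24 h, cells got compound at 50 to 0.01 μM in FCS-free medium for 8 h at 37 °C, were washed twice, then kept 72 h in culture medium. Resazurin 10% (v/v) was added for 2 h at 37 °C and resorufin fluorescence read (ex 550/em 595 nm). Medium-only cells were set at 100% and 70% ethanol-treated cells at 0%.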

SMILES: CN(Cc1cnc2nc(N)nc(N)c2n1)c1ccc(C(=O)N[C@@H](CCC(=O)O)C(=O)O)cc1 [METHOTREXATE]
- IC50 (MDA-MB-231 [1]; read-out: IC50): 15000 nM
- IC50 (MDA-MB-231 [1]; read-out: pIC50 (converted)): 15800 nM
- Activity (MDA-MB-468 [2]): Active
- Activity (MDA-MB-231 [3]): Active
- Activity (T47D): Active
- IC50 (T-47D (Homo sapiens)): 501 nM
- IC50 (T47D (Homo sapiens)): 500 nM
- IC50 (MDA-MB-468 [4]; read-out: IC50): 200 nM
- IC50 (MDA-MB-468 [4]; read-out: pIC50 (converted)): 200 nM
- viability at 80 h, 1 µM [5]: 65%
